Source: PMC3660010 (Diabetologia, 2012)
Entries after “also recorded” stand apart in the source; their conditions may differ. Ends that are not written are not given here.

Tests used:
NEPx = NEPx (Homo sapiens, UniProt P08473, E585V); experiment: Cleavage of hIAPP by catalytically compromised NEPx, reverse phase HPLC; assay type: biochemical; conditions: 20 μmol/l hIAPP, 400 nmol/l NEPx, 37°C, 1 h
In short: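 Enzyme: recombinant human NEP ectodomain E585V mutant, expressed in CHO-S cells as a His-tagged growth hormone fusion. Purified by nickel affinity, PreScission removal of growth hormone, and MonoQ anion exchange. 20 μmol/l hIAPP incubated with the enzyme in 20 mmol/l MES, pH 6.5, at 37°C. Stopped with TFA to 0.5%. Reverse-phase HPLC on a C4 column.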

hIAPP fibrils = experiment: Transmission electron microscopy of hIAPP fibrils; assay type: biochemical, human; conditions: 37°C, 20 h; for hIAPP fibrils by TEM in the presence of protein: hIAPP 25 μmol/l with 0.5 μmol/l protein
[1] = tested on: INS 832/13 insulinoma cells; experiment: MTT assay, synthetic hIAPP-induced cytotoxicity; assay type: cell-based, rat; conditions: 48 h; for viable cells relative to vehicle control cells (MTT), peptide alone: 20 μmol/l synthetic peptide, INS 832/13, mean ± SEM
In short: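 INS 832/13 cells were exposed to 20 μmol/l synthetic hIAPP plus 4, 40 or 400 nmol/l recombinant NEP or NEPx for 48 h, with vehicle (0.8% DMSO in media), 20 μmol/l rIAPP and 400 nmol/l transferrin controls. MTT added 1:10 from 5 mg/ml stock, 4 h at 37°C, HCl/isopropanol, A570. Viability as % of vehicle; mean ± SEM, n = 3 to 9, one-way ANOVA with Dunnett's test.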

[2] = tested on: INS 832/13 insulinoma cells; experiment: Cleaved caspase-3 Western blot, synthetic hIAPP-induced apoptosis; assay type: cell-based, rat; conditions: 20 μmol/l synthetic peptide, 24 h
NEP^E585V mutant (NEPx) = NEP^E585V mutant (NEPx) (Homo sapiens, UniProt P08473, E585V); experiment: Fluorogenic assay of NEPx activity, inhibition by phosphoramidon; assay type: biochemical; conditions: GAAF-4-MNA as substrate
NEP [3] = target: T1, NEP (Homo sapiens, UniProt P08473); experiment: Fluorogenic assay of NEP activity, inhibition by phosphoramidon; assay type: biochemical
NEP [4] = target: T1, NEP; experiment: Cleavage of peptide by neprilysin, reverse phase HPLC and mass spectrometry; assay type: biochemical; conditions: 37°C
In short: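 Purified His-tagged recombinant human NEP (CHO-S-expressed, nickel-affinity and anion-exchange purified), 400 nmol/l, incubated with 20 μmol/l hIAPP (from 2.5 mmol/l DMSO stock) in 20 mmol/l MES, pH 6.5, 37°C for 60 min, with or without phosphoramidon; catalytically compromised E585V mutant run in parallel. Stopped with TFA to 0.5%, reverse-phase HPLC on C4 column; products collected manually for mass spectral identification.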

neprilysin (NEP) = experiment: 400 nmol/l recombinant NEP in 20 mmol/l MES buffer, pH 6.5; conditions: human, 37°C, up to 60 min
NEP [5] = conditions: cited from earlier work
[6] = tested on: INS 832/13 insulinoma cells; experiment: MTT assay, hIAPP overexpression-induced cytotoxicity; assay type: cell-based, rat; conditions: 48 h; for effect on hIAPP overexpression-induced cytotoxicity (MTT), 400 nmol/l protein: adenovirus prepro-hIAPP-GFP MOI 100, 400 nmol/l protein in media
In short: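 INS 832/13 rat insulinoma cells (RPMI 1640, 11.1 mmol/l glucose, 10% FBS, 37°C, 5% CO2) transduced with adenovirus encoding prepro-hIAPP-GFP at MOI 100; GFP and prepro-rIAPP-GFP viruses as controls. Recombinant NEP or NEPx (4, 40, 400 nmol/l) or transferrin (400 nmol/l) added to media. After 48 h, MTT 4 h at 37°C, acidic isopropanol, A570; viability as % of vehicle control.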

[7] = Fluorogenic assay of NEP activity with GAAF-4-MNA as substrate; assay type: biochemical; conditions: 100 μmol/l GAAF-4-MNA, 20 mmol/l MES pH 6.5, 37°C
[8] = 20 μmol/l synthetic hIAPP, mean ± SEM, n = 3 to 9

For CC[C@H](C)[C@H](NC(=O)[C@H](C)NC(=O)CNC(=O)[C@H](Cc1ccccc1)NC(=O)[C@H](CC(N)=O)NC(=O)[C@H](CC(N)=O)NC(=O)[C@H](CO)NC(=O)[C@H](CO)NC(=O)[C@H](Cc1c[nH]cn1)NC(=O)[C@@H](NC(=O)[C@H](CC(C)C)NC(=O)[C@H](Cc1ccccc1)NC(=O)[C@H](CC(N)=O)NC(=O)[C@H](C)NC(=O)[C@H](CC(C)C)NC(=O)[C@H](CCCNC(=N)N)NC(=O)[C@H](CCC(N)=O)NC(=O)[C@@H](NC(=O)[C@H](C)NC(=O)[C@@H]1CSSC[C@H](NC(=O)[C@@H](N)CCCCN)C(=O)N[C@@H](CC(N)=O)C(=O)N[C@@H]([C@@H](C)O)C(=O)N[C@@H](C)C(=O)N[C@@H]([C@@H](C)O)C(=O)N1)[C@@H](C)O)C(C)C)C(=O)N[C@@H](CC(C)C)C(=O)N[C@@H](CO)C(=O)N[C@@H](CO)C(=O)N[C@H](C(=O)N[C@@H](CC(N)=O)C(=O)N[C@H](C(=O)NCC(=O)N[C@@H](CO)C(=O)N[C@@H](CC(N)=O)C(=O)N[C@H](C(=O)N[C@@H](Cc1ccc(O)cc1)C(N)=O)[C@@H](C)O)C(C)C)[C@@H](C)O [hIAPP, IAPP (1–37, disulfide bridge 2–7, amide), reference compound], the “cleavage of hIAPP by NEPx” value (NEPx) was “no cleavage”, the “hIAPP fibrils by TEM, untreated hIAPP (CTRL)” value (hIAPP fibrils; hIAPP 25 μmol/l with buffer) was “fibrils were observed” and the “viable cells relative to vehicle control cells (MTT), peptide alone” value ([1]; n = 3 to 9) was 15.6 ± 3.5%. For the same molecule, the “induction of apoptosis (increase in cleaved caspase-3), peptide alone” value [2] was “induced apoptosis”.

In the case of CC(C)C[C@H](NP(=O)(O)O[C@@H]1O[C@@H](C)[C@H](O)[C@@H](O)[C@H]1O)C(=O)N[C@@H](Cc1c[nH]c2ccccc12)C(=O)O [phosphoramidon], the “activity of NEPx in the presence of phosphoramidon” value (NEP^E585V mutant (NEPx)) is reported as “undetectable levels”, the “activity of NEP in the presence of phosphoramidon” value (NEP [3]; GAAF-4-MNA as substrate) is reported as “undetectable levels” and the inhibition at 50 µM (NEP [3]; read-out: inhibition of NEP activity) is reported as > 99%. For the same molecule, the “effect of NEP inhibitor on hIAPP cleavage by NEP” value (NEP [4]; 20 μmol/l hIAPP, 400 nmol/l NEP, 60 min, HPLC) was “blocked”.

For “IAPP (1–37, disulfide bridge 2–7, amide)”, the cleaved bond (neprilysin (NEP)) is given as “Arg11-Leu12, major; also recorded: Leu12-Ala13, major” and the not cleaved (NEP [5]) is given as “concluded that NEP did not cleave hIAPP”.

For ILSSTNVGSNTY-NH2, the “further cleavage of the product by NEP” value (NEP [4]; product of hIAPP (20 μmol/l) with 400 nmol/l NEP, initially increased with time, then decreased (HPLC)) was “appeared to be further cleaved”.

With “TF: transferrin used as protein control [reference compound]” the “hIAPP fibrils by TEM in the presence of protein” value (shortened to “hIAPP fibrils … of protein”) (hIAPP fibrils) was “fibrils were observed”, the “viable cells (MTT) with hIAPP in the presence of 400 nmol/l protein” value (from here on “viable cells (MTT) … of 400 nmol/l protein”) [1, 8] was “did not protect” and the “effect on hIAPP overexpression-induced cytotoxicity (MTT), 400 nmol/l protein” value [6] was “had no effect”.

For “rIAPP: synthetic rodent islet amyloid polypeptide, non-aggregating control [reference compound]”, the “viable cells relative to vehicle control cells (MTT), peptide alone” value ([1]; n = 3 to 9) was “did not cause significant cytotoxicity” and the “induction of apoptosis (increase in cleaved caspase-3), peptide alone” value [2] was “but not rIAPP, induced apoptosis”.

B1: NEPx: catalytically compromised NEP^E585V mutant ectodomain, about 80% pure (protein, UniProt P08473 52-750, looked up, variant E585V)
extracellular domain: YDDGICKSSDCIKSAARLIQNMDATTEPCTDFFKYACGGWLKRNVIPETSSRYGNFDILRDELEVVLKDVLQEPKTEDIVAVQKAKALYRSCINESAIDSRGGEPLLKLLPDIYGWPVATENWEQKYGASWTAEKAIAQLNSKYGKKVLINLFVGTDDKNSVNHVIHIDQPRLGLPSRDYYECTGIYKEACTAYVDFMISVARLIRQEERLPIDENQLALEMNKVMELEKEIANATAKPEDRNDPMLLYNKMTLAQIQNNFSLEINGKPFSWLNFTNEIMSTVNISITNEEDVVVYAPEYLTKLKPILTKYSARDLQNLMSWRFIMDLVSSLSRTYKESRNAFRKALYGTTSETATWRRCANYVNGNMENAVGRLYVEAAFAGESKHVVEDLIAQIREVFIQTLDDLTWMDAETKKRAEEKALAIKERIGYPDDIVSNDNKLNNEYLELNYKEDEYFENIIQNLKFSQSKQLKKLREKVDKDEWISGAAVVNAFYSSGRNQIVFPAGILQPPFFSAQQSNSLNYGGIGMVIGHVITHGFDDNGRNFNKDGDLVDWWTQQSASNFKEQSQCMVYQYGNFSWDLAGGQHLNGINTLGENIADNGGLGQAYRAYQNYIKKNGEEKLLPGLDLNHKQLFFLNFAQVWCGTYRPEYAVNSIKTDVHSPGNFRIIGTLQNSAEFSEAFHCRKNSYMNPEKKCRVW
modifications: extracellular domain
With B1 the “NEP activity abolished by the E585V mutation” value [7] was “greater than 98%”, the “activity relative to wild-type NEP activity” value ([7]; fluorescence ex 340/em 425 nm) was ~ 1.7% and the “hIAPP fibrils … of protein” value (hIAPP fibrils) was “fibrils were observed”. The “viable cells (MTT) … of 400 nmol/l protein” value [1, 8] was 58.4 ± 9.3% and the “effect on hIAPP overexpression-induced cytotoxicity (MTT), NEPx” value ([6]; adenovirus prepro-hIAPP-GFP MOI 100, 4, 40 or 400 nmol/l NEPx) was “had no effect”.

B2: NEP: recombinant ectodomain of human neprilysin expressed in CHO-S cells (protein, UniProt P08473 52-750, looked up)
extracellular domain: YDDGICKSSDCIKSAARLIQNMDATTEPCTDFFKYACGGWLKRNVIPETSSRYGNFDILRDELEVVLKDVLQEPKTEDIVAVQKAKALYRSCINESAIDSRGGEPLLKLLPDIYGWPVATENWEQKYGASWTAEKAIAQLNSKYGKKVLINLFVGTDDKNSVNHVIHIDQPRLGLPSRDYYECTGIYKEACTAYVDFMISVARLIRQEERLPIDENQLALEMNKVMELEKEIANATAKPEDRNDPMLLYNKMTLAQIQNNFSLEINGKPFSWLNFTNEIMSTVNISITNEEDVVVYAPEYLTKLKPILTKYSARDLQNLMSWRFIMDLVSSLSRTYKESRNAFRKALYGTTSETATWRRCANYVNGNMENAVGRLYVEAAFAGESKHVVEDLIAQIREVFIQTLDDLTWMDAETKKRAEEKALAIKERIGYPDDIVSNDNKLNNEYLELNYKEDEYFENIIQNLKFSQSKQLKKLREKVDKDEWISGAAVVNAFYSSGRNQIVFPAGILQPPFFSAQQSNSLNYGGIGMVIGHEITHGFDDNGRNFNKDGDLVDWWTQQSASNFKEQSQCMVYQYGNFSWDLAGGQHLNGINTLGENIADNGGLGQAYRAYQNYIKKNGEEKLLPGLDLNHKQLFFLNFAQVWCGTYRPEYAVNSIKTDVHSPGNFRIIGTLQNSAEFSEAFHCRKNSYMNPEKKCRVW
modifications: extracellular domain
With B2 the “hIAPP fibrils … of protein” value (hIAPP fibrils) was “fibrils were not seen”, the “viable cells (MTT) with hIAPP in the presence of 4 nmol/l protein” value ([1]; 20 μmol/l synthetic hIAPP, 4 nmol/l protein, not statistically significant) was 39.4 ± 15.3% and the “viable cells (MTT) with hIAPP in the presence of 40 nmol/l protein” value ([1]; 20 μmol/l synthetic hIAPP, 40 nmol/l protein, mean ± SEM, n = 3 to 9) was 92.9 ± 9.5%. The “viable cells (MTT) … of 400 nmol/l protein” value [1, 8] was 84.5 ± 7.3%, the “effect on hIAPP overexpression-induced cytotoxicity (MTT), 400 nmol/l protein” value [6] was “reduced this hIAPP induced cytotoxicity” and the “effect on hIAPP overexpression-induced cytotoxicity (MTT), lower concentrations of NEP” value ([6]; adenovirus prepro-hIAPP-GFP MOI 100, 4 or 40 nmol/l) was “had no effect”.
